{"data": "Measurements collected from several papers", "note": "Lines come from different studies, so protocols differ."}
{"Compound": "Cc1cc(C)c2nc(-c3ccncc3)cc(C(=O)NCCCn3ccnc3)c2c1", "medium": "PBS", "solubility": "> 20 µM"}
{"Compound": "Cc1c(C(=O)O)ccc2c3n(nc12)[C@@H]1[C@H](C3)N(CC2CC2)[C@@]2(C(=O)Nc3cc(Cl)ccc32)[C@H]1c1cccc(Cl)c1F", "medium": "aqueous buffer", "pH": "pH 6.8", "solubility": "< 1 µg/mL"}
{"Compound": "Cn1cnc2ccc(Nc3c(F)ccc(NS(=O)(=O)N4CC(F)C4)c3Cl)c(Cl)c2c1=O", "medium": "FaSSIF", "pH": "pH 6.91", "solubility": "13 µg/mL"}
{"Compound": "CC(C)[C@H](NC(=O)[C@H](Cc1cscn1)NC(=O)CCc1ccccc1)C(=O)N[C@@H](CCCNC(=N)N)C(=O)c1nc2ccccc2s1", "medium": "PBS", "time": "90 min", "pH": "pH 7.4", "solubility": "> 10 µM"}
{"Compound": "Cc1cccn2c(=O)c3cc(C(=O)N[C@@H](C)c4ccccc4)c(N)[n+](CCOCCO)c3nc12", "medium": "PBS", "solubility": "> 20 µM"}
{"Compound": "Cc1noc(C)c1CC(=O)N1CCOc2c(cc(-c3cccc(Cl)c3)cc2OCC2CCCN(C)C2)C1 (stereo not drawn)", "medium": "water", "solubility": "75 µM"}
{"Compound": "Oc1ccccc1/C=N/c1c(-c2ccccc2)nc2ccc(Cl)cn12", "medium": "aqueous buffer", "pH": "pH 7", "solubility": "125 µg/mL"}
{"Compound": "CC(=Nc1ccc(N=Cc2cnccn2)cc1)N(C)C", "technique": "shake flask", "medium": "PBS", "time": "24 h", "pH": "pH 7.4", "temperature": "25 °C", "solubility": "~20 µg/mL"}
{"Compound": "COc1ccc2cc3n(c(=O)c2c1OC)CCc1cc2c(cc1-3)OCO2", "medium": "water", "time": "24 h", "temperature": "25 °C", "solubility": "< 0.05 µg/mL"}
{"Compound": "O=[N+]([O-])c1ccccc1/C=N/c1c(-c2ccccc2)nc2ccc(Cl)cn12", "medium": "aqueous buffer", "pH": "pH 7", "solubility": "< 1 µg/mL"}
{"Compound": "Cn1cncc1[C@@](N)(c1ccc(Cl)cc1)c1ccc2c(c1)c(-c1cccc(Cl)c1)cc(=O)n2C", "medium": "water", "pH": "pH 7.6", "temperature": "25 °C", "solubility": "0.12 µg/mL"}
{"Compound": "N#C[C@@]12C[C@@H]1[C@@H](n1cnc3c(N[C@@H](C4CCC4)C4CC4)nc(I)nc31)[C@H](O)[C@@H]2O", "medium": "aqueous buffer", "pH": "pH 7.4", "solubility": "50 µg/mL"}
